Data: ChEMBL document CHEMBL1145181, “Heterocyclic and phenyl double-bond-locked combretastatin analogues possessing potent apoptosis-inducing activity in HL60 and in MDR cell lines” (J Med Chem, 2005)
Values joined by “and” are separate entries in the source; they are usually repeats but may differ in a detail not shown here. Equal entries are not always repeated. One block for each compound: values may come before it.

Columns and labels:
HL-60 [1] = assay: Concentration to induce apoptosis in 50% cells was determined in HL60R cell lines; format: functional, cell-based; conditions: Homo sapiens
HL-60 [2] = assay: Concentration to induce apoptosis in 50% cells was determined in HL60 cells; format: functional, cell-based; conditions: Homo sapiens
[3] = Inhibitory concentration against HL60R cell lines; format: functional, cell-based, Homo sapiens; conditions: hl-60
Outline: (§1)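 Leukemia cells grown in RPMI 1640 with 10% FCS, penicillin, streptomycin and 2 mM L-glutamine at 37 °C, 5% CO2. Compounds from 20 mM DMSO stocks, final DMSO ≤0.5%. 2 × 10^5 cells in 1 mL were exposed to a range of concentrations for 48 h. Viable cells were counted by trypan blue on a hemocytometer and expressed as percent of control proliferation.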

K562 [4] = assay: Concentration to induce apoptosis in 50% cells was determined in K562ADR cell lines; format: functional, cell-based; conditions: Homo sapiens
HL-60 [5] = assay: Percentage of apoptotis inhibition at 2 uM concentration was determined in HL60 cells in the presence of Z-LEHD-fmk inhibitor; format: functional, Homo sapiens; design: scale not given: the % may be the effect or the level left
Outline: (§2)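 HL60 cells (2 × 10^5) were pretreated for 2 h with Fas-blocking MoAb ZB4 or with caspase-9 inhibitor Z-LEHD-fmk (5 µM) before compound was added. Apoptosis was scored at 48 h by acridine orange/ethidium bromide morphology and expressed as percent inhibition.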

[6] = Therapeutic index (IC90/percentage of CFUGEMM inhibition) value after 14 days for bone marrow cells treated with compound at IC90; format: cell-based; conditions: human, 336 h
HL-60 [7] = assay: Percentage of mitosis after 8 hr exposure of HL60 cells at 2 uM; format: functional, Homo sapiens
Outline: (§3)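 HL60 cells were exposed to compound for 8 h. Mitotic cells were then counted by fluorescence microscopy after acridine orange and ethidium bromide staining.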

K562 [8] = assay: Inhibitory concentration against K562ADR cell lines; format: functional, cell-based; conditions: Homo sapiens; outline: as §1
HuT78 [9] = assay: Percentage of apoptotis in HUT78B1 cells after 48 h of exposure at 2 uM concentration; format: functional, Homo sapiens
Outline: (§4)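 HUT78 (Fas-expressing) and HUT78B1 (nonfunctional death-domain-deleted Fas) cells were exposed to compound for 48 h. Apoptosis was scored morphologically by fluorescence microscopy after acridine orange/ethidium bromide staining, based on chromatin condensation and apoptotic bodies.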

HuT78 [10] = assay: Percentage of apoptotis was determined in HUT78 cells after 48 h of exposure at 2 uM concentration; format: functional, Homo sapiens; outline: as §4
HL-60 [11] = assay: Percentage of apoptotis inhibition at 2 uM concentration was determined in HL60 cells in the presence of Fas-blocking monoclonal antibody; format: functional, Homo sapiens; design: scale not given: the % may be the effect or the level left; outline: as §2
Osteoclast-like [12] = assay: Percentage of CFU-GEMM inhibition value after 14 days for bone marrow cells treated with compound at IC90; format: functional, Homo sapiens
K562 [13] = assay: Concentration to induce apoptosis in 50% cells was determined in K562 cell lines; format: functional, cell-based; conditions: Homo sapiens
HL-60 [14] = assay: Inhibitory concentration to inhibit cell growth 50% was determined in HL60 cells; format: functional, cell-based; conditions: Homo sapiens; outline: as §1
[15] = Percentage of apoptotis in HUT78 cells after 48 h of exposure at 2 uM concentration; format: functional, Homo sapiens; conditions: in the assay text read “at IC90 concentration” for “at 2 uM concentration”; outline: as §4
HL-60 [16] = assay: Percentage of mitosis after 8 hr exposure of HL60 cells to the compound at 1 uM; format: functional, Homo sapiens; outline: as §3
[17] = Concentration required to inhibit cell growth 50% was determined in HL60R cell lines; format: functional, cell-based, Homo sapiens; outline: as §1
Osteoclast-like [18] = assay: Percentage of CFU-GEMM inhibition after 14 days for bone marrow cells treated with compound at IC90; format: functional, Homo sapiens
HL-60 [19] = assay: Percentage of apoptotis inhibition at 0.3 uM concentration was determined in HL60 cells in the presence of Z-LEHD-fmk inhibitor; format: functional, Homo sapiens; design: scale not given: the % may be the effect or the level left; outline: as §2
HL-60 [20] = assay: Percentage of apoptotis inhibition at 0.3 uM concentration was determined in HL60 cells in the presence of Fas-blocking monoclonal antibody; format: functional, Homo sapiens; design: scale not given: the % may be the effect or the level left; outline: as §2
K562 [21] = assay: Concentration required to inhibit cell growth 50% was determined in K562ADR cell lines; format: functional, cell-based; conditions: Homo sapiens; outline: as §1
HL-60 [22] = assay: Percentage of apoptotis inhibition at 0.5 uM concentration was determined in HL60 cells in the presence of Fas-blocking monoclonal antibody; format: functional, Homo sapiens; design: scale not given: the % may be the effect or the level left; outline: as §2
HL-60 [23] = assay: Percentage of apoptotis inhibition at 0.5 uM concentration was determined in HL60 cells in the presence of Z-LEHD-fmk inhibitor; format: functional, Homo sapiens; design: scale not given: the % may be the effect or the level left; outline: as §2
HL-60 [24] = assay: Apoptotic concentration to induce apoptosis in 50% cells was determined in HL60R cell lines; format: functional, cell-based; conditions: Homo sapiens
HL-60 [25] = assay: Percentage of mitosis after 8 hr exposure of HL60 cells to the compound at 2.5 nM; format: functional, Homo sapiens; outline: as §3

Compound: COc1ccc([C@@H]2ON=C(C)[C@@H]2c2cc(OC)c(OC)c(OC)c2)cc1O
AC50 (HL-60 [2]): 3500 nM | IC50 (HL-60 [14]): 2000 nM

Compound: COc1ccc(-c2ccc(-c3cc(OC)c(OC)c(OC)c3)cc2)cc1O
AC50 (HL-60 [2]): 35000 nM | IC50 (HL-60 [14]): 30000 nM

Compound: COc1ccc(-c2ccccc2-c2cc(OC)c(OC)c(OC)c2)cc1O
AC50 (HL-60 [2]): 30000 nM | IC50 (HL-60 [14]): 20000 nM

Compound: COc1ccc(-c2cccc(-c3cc(OC)c(OC)c(OC)c3)c2)cc1O
AC50 (HL-60 [2]): 22000 nM | IC50 (HL-60 [14]): 12000 nM

Compound: COc1ccc(-c2cc(-c3cc(OC)c(OC)c(OC)c3)on2)cc1O
AC50 (HL-60 [2]): 4000 nM | IC50 (HL-60 [14]): 3000 nM

Compound: COc1ccc([C@@H]2C(C)=NO[C@@H]2c2cc(OC)c(OC)c(OC)c2)cc1O
AC50 (HL-60 [2]): 3500 nM | IC50 (HL-60 [14]): 2000 nM

Compound: COc1ccc(-c2ncccc2-c2cc(OC)c(OC)c(OC)c2)cc1O
AC50 (HL-60 [2]): 10000 nM | IC50 (HL-60 [14]): 5000 nM

Compound: COc1ccc(C2CC(c3cc(OC)c(OC)c(OC)c3)=NO2)cc1O (configuration not stated)
AC50 (HL-60 [2]): 5500 nM | IC50 (HL-60 [14]): 3200 nM

Compound: COc1ccc(-c2cc(-c3cc(OC)c(OC)c(OC)c3)no2)cc1O
AC50 (HL-60 [2]): 4500 nM | IC50 (HL-60 [14]): 3000 nM

Compound: COc1ccc([C@H]2C(S(=O)(=O)c3ccccc3)=NO[C@@H]2c2cc(OC)c(OC)c(OC)c2)cc1O
AC50 (HL-60 [2]): 25000 nM | IC50 (HL-60 [14]): 15000 nM

Compound: COc1ccc(/C=C\c2cc(OC)c(OC)c(OC)c2)cc1O [COMBRETASTATIN A4]
Ratio [6]: 2.4 | Activity (HL-60 [25]): 88% | CFU-GEMM (Osteoclast-like [12]): 37%

The next lines start with results.

IC50 [3]: 3000 nM and 1000 nM | IC50 (K562 [8]): 2000 nM | IC50 (HL-60 [14]): 900 nM
Compound: COc1ccc([C@H]2ON=C(S(=O)(=O)c3ccccc3)[C@@H]2c2cc(OC)c(OC)c(OC)c2)cc1O
AC50 (HL-60 [1]): 5000 nM | AC50 (HL-60 [2]): 2000 nM | AC50 (K562 [4]): 8000 nM | Activity (HL-60 [5]): 71.5% | Ratio [6]: 2.1 | Activity (HL-60 [7]): 18% | Activity (HuT78 [9]): 46% | Activity (HuT78 [10]): 70% | Activity (HL-60 [11]): 25% | CFU-GEMM (Osteoclast-like [12]): 42% | AC50 (K562 [13]): 2000 nM

IC50 (HL-60 [14]): 300 nM
Compound: COc1ccc(-c2cccnc2-c2cc(OC)c(OC)c(OC)c2)cc1O
AC50 (HL-60 [2]): 600 nM

IC50 (HL-60 [14]): 1500 nM
Compound: COc1ccc(C2=NOC(c3cc(OC)c(OC)c(OC)c3)C2)cc1O (configuration not stated)
AC50 (HL-60 [2]): 2200 nM

IC50 (K562 [21]): 500 nM | IC50 (HL-60 [14]): 100 nM
Compound: COC1=NO[C@@H](c2ccc(OC)c(O)c2)[C@H]1c1cc(OC)c(OC)c(OC)c1
AC50 (HL-60 [1]): 750 nM | AC50 (HL-60 [2]): 300 nM | Activity [15]: 80% | Activity (HL-60 [16]): 17% | IC50 ([17]; Homo sapiens, HL60R): 250 nM | IC50 ([17]; hl60r): 250 nM | AC50 (K562 [4]): 2000 nM | Ratio [6]: 2.5 | CFU-GEMM (Osteoclast-like [18]): 36% | Activity (HuT78 [9]): 60% | AC50 (K562 [13]): 400 nM | Activity (HL-60 [19]): 50% | Activity (HL-60 [20]): 25%

IC50 (K562 [21]): 500 nM | IC50 (HL-60 [14]): 250 nM
Compound: COC1=NO[C@H](c2cc(OC)c(OC)c(OC)c2)[C@@H]1c1ccc(OC)c(O)c1
AC50 (HL-60 [2]): 500 nM | Activity [15]: 75% | Activity (HL-60 [16]): 15% | Activity (HL-60 [22]): 57% | IC50 ([17]; hl60r): 750 nM and 200 nM | AC50 (K562 [4]): 2000 nM | Ratio [6]: 2.6 | Activity (HL-60 [23]): 91.4% | Activity (HuT78 [9]): 40% | CFU-GEMM (Osteoclast-like [12]): 34% | AC50 (K562 [13]): 400 nM | AC50 (HL-60 [24]): 2000 nM

IC50 (HL-60 [14]): 500 nM
Compound: COc1ccc(-c2cc(Cl)cnc2-c2cc(OC)c(OC)c(OC)c2)cc1O
AC50 (HL-60 [2]): 800 nM
